Assay results from ChEMBL document CHEMBL4038328, “Structure-Guided Optimization of HIV Integrase Strand Transfer Inhibitors” (J Med Chem, 2017).

Columns and labels:
[1] = Inhibition of HIV1 integrase strand transfer activity using 5'-end 32P labeled DNA substrate measured after 2 hrs by PAGE based phosphor imaging method; parameters: species or system Human immunodeficiency virus 1
In short: (§1)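 Gel-based assay, Mg2+ cofactor: 400 nM integrase with 20 nM DNA substrate 5′-32P-labeled on transferred strand in 50 mM MOPS pH 7.2, 7.5 mM MgCl2, 14 mM 2-mercaptoethanol, inhibitor or DMSO; 2 h at 37 °C. Stopped with formamide/SDS loading buffer; products resolved on 16% denaturing polyacrylamide gels, quantified by phosphorimaging.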

[2] = Inhibition of HIV1 integrase 3' processing activity using 5'-end 32P labeled DNA substrate measured after 2 hrs by PAGE based phosphor imaging method; parameters: species or system Human immunodeficiency virus 1; in short: as §1
[3] = test system: Human immunodeficiency virus 1; assay: Antiviral activity against VSV-G pseudotyped HIV1 harboring integrase G140S/Q148H double mutant infected in HOS cells pretreated […] for 3 hrs followed by viral infection measured after 48 hrs by luciferase reporter gene assay; assay type: functional, cell-based; conditions: Human immunodeficiency virus 1, HOS
In short: (§2)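 Single-round luciferase HIV-1 vector (pNLNgoMIVR−ΔLUC carrying WT or mutant IN) was pseudotyped with VSV-g by calcium phosphate co-transfection of 293 cells, and supernatant was harvested after 48 h. HOS cells were seeded at 4000/well in DMEM with 5% FBS and 5% newborn calf serum. They were pretreated 3 h at 37 °C with 5–0.0001 μM (11 serial dilutions), then infected for 48 h. Luminescence was normalized to untreated cells, and EC50 came from nonlinear regression.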

[4] = test system: HOS; assay: Cytotoxicity against HOS cells assessed as reduction in cell viability after 48 hrs by ATPLite luminescence assay; assay type: cell-based; conditions: human, hos, 48 h
In short: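 HOS cells seeded at 4000 per well the day before, exposed to compounds over 250 to 0.05 μM at 37 °C for 48 h. ATP measured by luminescence after lysis and 20 min signal development at room temperature.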

[5] = test system: Human immunodeficiency virus 1; assay: Antiviral activity against VSV-G pseudotyped HIV1 harboring wild-type integrase infected in HOS cells pretreated […] for 3 hrs followed by viral infection measured after 48 hrs by luciferase reporter gene assay; assay type: functional, cell-based; conditions: Human immunodeficiency virus 1, HOS; in short: as §2
[6] = test system: Human immunodeficiency virus 1; assay: Selectivity ratio of EC50 for VSV-G pseudotyped HIV1 harboring integrase G140S/Q148H mutant infected in HOS cells to EC50 for VSV-G pseudotyped HIV1 harboring wild-type integrase infected in HOS cells; assay type: functional
In short: (§3)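 Fold change is the EC50 against the mutant-IN vector divided by the EC50 against the WT-IN vector. Both come from the single-round luciferase infectivity assay in HOS cells, with a 3 h compound pretreatment followed by 48 h infection.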

[7] = test system: Human immunodeficiency virus 1; assay: Antiviral activity against VSV-G pseudotyped HIV1 harboring integrase Y143R mutant infected in HOS cells pretreated […] for 3 hrs followed by viral infection measured after 48 hrs by luciferase reporter gene assay; assay type: functional, cell-based; conditions: Human immunodeficiency virus 1, HOS; in short: as §2
[8] = test system: Human immunodeficiency virus 1; assay: Selectivity ratio of EC50 for VSV-G pseudotyped HIV1 harboring integrase Y143R mutant infected in HOS cells to EC50 for VSV-G pseudotyped HIV1 harboring wild-type integrase infected in HOS cells; assay type: functional; in short: as §3
[9] = test system: Human immunodeficiency virus 1; assay: Antiviral activity against VSV-G pseudotyped HIV1 harboring integrase N155H mutant infected in HOS cells pretreated […] for 3 hrs followed by viral infection measured after 48 hrs by luciferase reporter gene assay; assay type: functional, cell-based; conditions: Human immunodeficiency virus 1, HOS; in short: as §2
[10] = test system: Human immunodeficiency virus 1; assay: Selectivity ratio of EC50 for VSV-G pseudotyped HIV1 harboring integrase N155H mutant infected in HOS cells to EC50 for VSV-G pseudotyped HIV1 harboring wild-type integrase infected in HOS cells; assay type: functional; in short: as §3

Compound	IC50 [1] [µM]	IC50 [2] [µM]	EC50 [3] [µM]	CC50 [4] [µM]	EC50 [5] [µM]	Ratio EC50 [6]	EC50 [7] [µM]	Ratio EC50 [8]	EC50 [9] [µM]	Ratio EC50 [10]
O=C(NCc1ccc(F)cc1F)c1c(O)c2ccc(N3CCCCC3)nc2n(O)c1=O	70	> 333								
COC(=O)CNc1c(C(=O)NCc2ccc(F)cc2F)c(=O)n(O)c2ncc(CCCCCO)cc12	0.004	2.1	0.042	> 250	0.0033	13	0.0035	1	0.011	3
Nc1c(C(=O)NCc2ccc(F)cc2F)c(=O)n(O)c2ncc(CCC(=O)NCCO)cc12	0.002			> 250	0.263					
Nc1c(C(=O)NCc2ccc(F)cc2F)c(=O)n(O)c2ncc(/C=C/C(=O)NCCO)cc12	0.007			> 250	0.196					
CN(C)C(=O)/C=C/c1cnc2c(c1)c(N)c(C(=O)NCc1ccc(F)cc1F)c(=O)n2O	0.005		0.058	> 250	0.0016	36	0.0072	5	0.015	9
Nc1c(C(=O)NCc2ccc(F)cc2F)c(=O)n(O)c2ncc(CCCCc3ccccc3)cc12		42	0.128	13	0.011	12	0.0047	0.4	0.039	4
Nc1c(C(=O)NCc2ccc(F)cc2F)c(=O)n(O)c2ncc(CCCOCCO)cc12	0.002	1.5	0.035	> 250	0.0016	22	0.0012	0.8	0.0042	3
COc1ccc2c(N)c(C(=O)NCc3ccc(F)cc3F)c(=O)n(O)c2n1	0.011	18	3.6	2.2	0.03	120	0.062	2	0.4	13
O=C(NCc1ccc(F)cc1F)c1c(O)c2ccc(N3CCOCC3)nc2n(O)c1=O	1.9	> 333								
O=C(NCc1ccc(F)cc1F)c1c(O)c2cc(CCCCCO)cnc2n(O)c1=O	0.012	14.3	0.029	> 250	0.024	1	0.0083	0.3	0.032	1
COC(=O)CNc1c(C(=O)NCc2ccc(F)cc2F)c(=O)n(O)c2nc(N3CCCCC3)ccc12	96	> 333								
Nc1c(C(=O)NCc2ccc(F)cc2F)c(=O)n(O)c2nc(N3CCCCC3)ccc12	54	> 333								
COc1ccc2c(O)c(C(=O)NCc3ccc(F)cc3F)c(=O)n(O)c2n1	0.033	32		12	0.215					
CN(C)C(=O)CCc1cnc2c(c1)c(N)c(C(=O)NCc1ccc(F)cc1F)c(=O)n2O	0.008		0.016	> 250	0.0013	12	0.006	5	0.0068	5
Nc1c(C(=O)NCc2ccc(F)cc2F)c(=O)n(O)c2ncc(CCCC3CCCCC3)cc12		289		27.4	0.053		0.112	2	0.146	3
CC(C)NC(=O)/C=C/c1cnc2c(c1)c(N)c(C(=O)NCc1ccc(F)cc1F)c(=O)n2O	0.006		0.286	> 250	0.0021	136	0.011	5	0.012	6
CN(C)CCCc1cnc2c(c1)c(N)c(C(=O)NCc1ccc(F)cc1F)c(=O)n2O	0.014	3	0.032	5	0.0061	5	0.007	1	0.029	5
COC(=O)CNc1c(C(=O)NCc2ccc(F)cc2F)c(=O)n(O)c2nc(N3CCOCC3)ccc12	6.2	> 333								
Nc1c(C(=O)NCc2ccc(F)cc2F)c(=O)n(O)c2ncc(CCc3ccccc3)cc12	0.014	48	0.14	18	0.0056	25	0.0055	1	0.021	4
Nc1c(C(=O)NCc2ccc(F)cc2F)c(=O)n(O)c2nc(N3CCOCC3)ccc12	54	> 333								
Nc1c(C(=O)NCc2ccc(F)cc2F)c(=O)n(O)c2ncc(CCC(=O)O)cc12	0.004		0.195	> 250	0.0019	103	0.0049	3	0.01	5
CC(C)NC(=O)CCc1cnc2c(c1)c(N)c(C(=O)NCc1ccc(F)cc1F)c(=O)n2O	0.002		0.013	> 250	0.005	3	0.0087	2	0.011	2
COC(=O)CNc1c(C(=O)NCc2ccc(F)cc2F)c(=O)n(O)c2nc(OC)ccc12	0.042	20		12	0.032		0.052	2	1.26	39
